Results reported in ChEMBL document CHEMBL1268835, “Property based optimization of δ-lactam HDAC inhibitors for metabolic stability” (Bioorg Med Chem Lett, 2010).

What was measured:
[1] = test system: PC-3; experiment: Growth inhibition of human PC3 cells; assay type: functional, cell-based
[2] = test system: MDA-MB-231; experiment: Growth inhibition of human MDA-MB-231 cells; assay type: functional, cell-based
[3] = test system: HCT-15; experiment: Growth inhibition of human HCT15 cells; assay type: functional
[4] = test system: ACHN; experiment: Growth inhibition of human ACHN cells; assay type: functional
[5] = test system: NCI-H23; experiment: Growth inhibition of human NCI-H23 cells; assay type: functional
[6] = test system: NUGC-3; experiment: Growth inhibition of human NUGC3 cells; assay type: functional
[7] = Metabolic stability of the compound in ICR mouse liver microsome assessed as compound remaining at 1 uM in presence of buffer; assay type: ADME; settings: liver microsomes, read-out: Stability
Procedure, shortened: (§1)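 Test compounds were incubated at 37 °C with ICR mouse liver microsomes, with NADPH, without NADPH, and in buffer alone. Read-out is % parent remaining. The screen used 1 mg protein/ml for 30 min. A separate run used female ICR microsomes at 0.5 mg protein/mL for 60 min with 1 µM compound.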

[8] = Metabolic stability of the compound in ICR mouse liver microsome assessed as compound remaining at 1 uM in presence of NADPH; assay type: ADME; settings: liver microsomes, read-out: Stability; procedure, shortened: as §1
[9] = Metabolic stability of the compound in ICR mouse liver microsome assessed as compound remaining at 1 uM; assay type: ADME; settings: liver microsomes, read-out: Stability; procedure, shortened: as §1
[10] = Apparent permeability across human Caco-2 cells; assay type: ADME, cell-based
[11] = Half life in BALB/c mouse at 5 mg/kg, iv; assay type: ADME, organism-based; parameters: dose 5 mg/kg, route intravenous; settings: in vivo
Procedure, shortened: (§2)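 Balb/c mice were dosed intravenously or orally. Parameters come from noncompartmental analysis of mean plasma concentration–time profiles from three animals. Intravenous AUC was taken from 0 to infinity and oral AUC from 0 to 5 h. Oral bioavailability (F) is expressed as %.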

[12] = AUC (0 to infinity) in BALB/c mouse at 5 mg/kg, iv; assay type: ADME, organism-based; parameters: time infinity, dose 5 mg/kg, route intravenous; settings: plasma; procedure, shortened: as §2
[13] = Cmax in BALB/c mouse at 20 mg/kg, po; assay type: ADME, organism-based; parameters: dose 20 mg/kg, route oral; settings: in vivo; procedure, shortened: as §2
[14] = Clearance in BALB/c mouse at 5 mg/kg, iv; assay type: ADME, organism-based; parameters: dose 5 mg/kg, route intravenous; settings: in vivo; procedure, shortened: as §2
[15] = Tmax in BALB/c mouse at 20 mg/kg, po; assay type: ADME, organism-based; parameters: dose 20 mg/kg, route oral; settings: in vivo; procedure, shortened: as §2
[16] = Oral bioavailability in BALB/c mouse at 20 mg/kg; assay type: ADME, organism-based; settings: in vivo; procedure, shortened: as §2
[17] = Half life in BALB/c mouse at 20 mg/kg, po; assay type: ADME, organism-based; parameters: dose 20 mg/kg, route oral; settings: in vivo; procedure, shortened: as §2
[18] = (§3) Volume of distribution at steady state in BALB/c mouse at 5 mg/kg, iv; assay type: ADME, organism-based; parameters: dose 5 mg/kg, route intravenous; settings: BALB/c, in vivo, read-out: Vdss; procedure, shortened: as §2
[19] = AUC (0 to 5 hrs) in BALB/c mouse at 20 mg/kg, po; assay type: ADME, organism-based; parameters: dose 20 mg/kg, route oral; settings: plasma; procedure, shortened: as §2
[20] = test system: Mus musculus; experiment: Clearance in BALB/c mouse at 10 mg/kg, iv; settings: in vivo
[21] = test system: Mus musculus; experiment: as §3; assay type: ADME, organism-based; parameters: dose 5 mg/kg, route intravenous; settings: in vivo; procedure, shortened: as §2
[22] = test system: Mus musculus; experiment: Half life in BALB/c mouse at 10 mg/kg, iv; settings: in vivo

| GI50 [1] [nM] | GI50 [2] [nM] | GI50 [3] [nM] | GI50 [4] [nM] | GI50 [5] [nM] | remaining at 1 µM [8] [%] | remaining at 1 µM [9] [%] | SMILES | GI50 [6] [nM] | also measured |
| --- | --- | --- | --- | --- | --- | --- | --- | --- | --- |
| 8480 | 4180 | > 10000 |  |  |  |  | N#Cc1cccc(CN2CCC=C(CCC(=O)NO)C2=O)c1 |  |  |
| 4150 | 2560 | 3300 | 2460 | 2880 |  |  | O=C(CCC1=CCCN(CCCCc2ccc(Cl)cc2)C1=O)NO | 1790 |  |
| 7250 | 3910 | 4210 | 8710 | 6500 |  |  | O=C(CCC1=CCCN(CCc2ccccc2Cl)C1=O)NO | 5930 |  |
| 810 | 870 | 1250 | 300 | 1830 |  |  | O=C(CCC1=CCCN(CCc2cccc(Br)c2)C1=O)NO | 820 |  |
| 300 | 560 | 530 | 460 | 490 |  |  | O=C(CCC1=CCCN(CCCc2ccc3ccccc3c2Br)C1=O)NO | 790 |  |
| 2530 | 3050 | 2940 | 2490 | 2790 | 4 | 5.7 | Cc1ccc(CCCCN2CCC=C(CCC(=O)NO)C2=O)cc1 | 2130 | remaining at 1 µM [7]: 99.3% |
| 2470 | 1900 | 2350 | 2640 | 3970 |  |  | O=C(CCC1=CCCN(CCc2cccc(C(F)(F)F)c2)C1=O)NO | 1700 |  |
| > 10000 | > 10000 | > 10000 | 9530 | > 10000 |  |  | O=C(CCC1=CCCN(CCCCc2ccc(F)cc2)C1=O)NO | 9020 |  |
| 4820 | 1810 | 1700 |  |  |  |  | O=C(CCC1=CCCN(CCc2ccc(C(F)(F)F)cc2)C1=O)NO |  |  |
| 5190 | 2840 | 2940 | 3000 |  |  |  | CC(C)(C)c1ccc(CN2CCC=C(CCC(=O)NO)C2=O)cc1 |  |  |
| > 10000 | 4040 | 4410 |  |  |  |  | Cc1cccc(CCN2CCC=C(CCC(=O)NO)C2=O)c1 |  |  |
|  |  |  |  |  |  |  | CNC(=C[N+](=O)[O-])NCCSCc1ccc(CN(C)C)o1 [RANITIDINE] |  | Papp [10]: 1.5 ×10⁻⁶ cm/s |
| 1510 | 920 | 1660 | 1280 | 2120 |  |  | O=C(CCC1=CCCN(CCc2ccc(Cl)cc2)C1=O)NO | 1060 |  |
|  |  |  |  |  | 1.2 | 86.8 | CN(C)CCCN1c2ccccc2Sc2ccc(Cl)cc21 [CHLORPROMAZINE] |  |  |
| 4810 | 3540 | 3190 | 2390 | 2730 |  |  | O=C(CCC1=CCCN(CCCCc2ccc(Br)cc2)C1=O)NO | 2010 |  |
|  |  |  |  |  |  |  | COCCc1ccc(OCC(O)CNC(C)C)cc1 (stereo unspecified) [METOPROLOL] |  | Papp [10]: 29.6 ×10⁻⁶ cm/s |
| 3250 | 2030 | 5400 | 1890 | 5990 | 8.7 | 8.5 | O=C(CCC1=CCCN(CCCCc2ccccc2)C1=O)NO | 3190 | half-life [11]: 77.4 min; AUC(0-inf) [12]: 1670 ng·h/mL; Cmax [13]: 197 ng/mL; clearance [14]: 49.8 mL/min/kg; remaining at 1 µM [7]: 97.3%; Tmax [15]: 15 min; bioavailability [16]: 1%; half-life [17]: 9 min; Vd [18]: 0.27 L/kg; AUC(0-t) at 4 h [19]: 64.4 ng·h/mL; Papp [10]: 23.9 ×10⁻⁶ cm/s |
| 3410 | 1870 | 870 |  |  | 29.6 | 56.6 | O=C(CCC1=CCCN(CCc2ccc(Br)cc2)C1=O)NO |  | remaining at 1 µM [7]: 104% |
| 1130 | > 10000 | 1660 | 1720 | 2000 | 3.3 | 8 | CC(C)(C)c1ccc(CCCN2CCC=C(CCC(=O)NO)C2=O)cc1 | 2810 | remaining at 1 µM [7]: 103% |
| 390 | 270 | 310 | 380 | 430 |  |  | O=C(CCC1=CCCN(CCc2ccc3ccccc3c2)C1=O)NO | 360 |  |
| 5810 | 3120 | 5370 |  |  | 31.7 | 55 | O=C(CCC1=CCCN(Cc2ccc(Br)cc2F)C1=O)NO |  | AUC(0-inf) [12]: 2590 ng·h/mL; CL [20]: 65 mL/min/kg; Cmax [13]: 1390 ng/mL; remaining at 1 µM [7]: 102%; Tmax [15]: 15 min; bioavailability [16]: 14.1%; Vdss [21]: 0.8 L/kg; t1/2 [22]: 372 min; AUC(0-t) at 4 h [19]: 732 ng·h/mL |
| 4840 | 3030 | 3960 | 7600 | 7060 |  |  | COc1cccc(CCN2CCC=C(CCC(=O)NO)C2=O)c1 | 4260 |  |
| 6340 | 2840 | 4000 | 4550 | 5560 |  |  | Cc1ccc(CCN2CCC=C(CCC(=O)NO)C2=O)cc1 | 3570 |  |
| 4650 | 3580 | 6220 | 4480 | 2960 | 31.3 | 40.3 | O=C(CCC1=CCCN(Cc2cccc(Cl)c2)C1=O)NO | 3920 | remaining at 1 µM [7]: 103% |
| > 10000 | > 10000 | > 10000 | > 10000 | > 10000 |  |  | O=C(CCC1=CCCN(CCc2ccc([N+](=O)[O-])cc2)C1=O)NO | > 10000 |  |
| 7070 | 3020 | 3600 | 4470 | 6090 | 45.3 | 52.7 | O=C(CCC1=CCCN(CCc2ccccc2F)C1=O)NO | 3780 | remaining at 1 µM [7]: 104% |
| 500 | 1130 | 520 | 2270 | 990 |  |  | CC(C)(C)c1ccc(CCN2CCC=C(CCC(=O)NO)C2=O)cc1 | 1100 |  |
| > 10000 | 8170 | > 10000 |  |  |  |  | N#Cc1ccc(CN2CCC=C(CCC(=O)NO)C2=O)cc1 |  |  |

| SMILES | GI50 [1] [nM] | GI50 [2] [nM] | GI50 [3] [nM] | GI50 [4] [nM] | GI50 [5] [nM] | remaining at 1 µM [8] [%] | remaining at 1 µM [9] [%] | GI50 [6] [nM] | also measured |
| --- | --- | --- | --- | --- | --- | --- | --- | --- | --- |
| O=C1CC2(CCCC2)CC(=O)N1CCCCN1CCN(c2ncccn2)CC1 [BUSPIRONE] |  |  |  |  |  | 0.3 | 96.6 |  | remaining at 1 µM [7]: 106% |
